Test results from the M2OR odorant receptor database.

Tests used:
Conditions in all cases: stereoisomer not certain
[1] = target: OR6C3 (Homo sapiens) (UniProt Q9NZP0)
Outline: (§1)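 Each entry records the cell line, G-protein, co-transfected protein and tags used. Methods varied with the source, often transient luciferase assays in mammalian cell lines. A receptor–molecule pair is called responsive (active) if the original authors judged its signal statistically different from baseline and non-responsive (inactive) otherwise.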

[2] = target: OR6C4 (Homo sapiens) (UniProt Q8NGE1)
Outline: as §1

[3] = target: OR6C6 (Homo sapiens) (UniProt A6NF89)
Outline: as §1

[4] = target: OR6C65 (Homo sapiens) (UniProt A6NJZ3)
Outline: as §1

[5] = target: OR6C68 (Homo sapiens) (UniProt A6NDL8)
Outline: as §1

[6] = target: OR6C70 (Homo sapiens) (UniProt A6NIJ9)
Outline: as §1

[7] = target: OR6C74 (Homo sapiens) (UniProt A6NCV1)
Outline: as §1

[8] = target: OR6C75 (Homo sapiens) (UniProt A6NL08)
Outline: as §1

[9] = system: OR6C4
Outline: as §1

[10] = system: OR6C6 M6I
Outline: as §1

Measured: odorant receptor agonist call

Sequence of OR6C70 (Homo sapiens) (A6NIJ9 whole entry): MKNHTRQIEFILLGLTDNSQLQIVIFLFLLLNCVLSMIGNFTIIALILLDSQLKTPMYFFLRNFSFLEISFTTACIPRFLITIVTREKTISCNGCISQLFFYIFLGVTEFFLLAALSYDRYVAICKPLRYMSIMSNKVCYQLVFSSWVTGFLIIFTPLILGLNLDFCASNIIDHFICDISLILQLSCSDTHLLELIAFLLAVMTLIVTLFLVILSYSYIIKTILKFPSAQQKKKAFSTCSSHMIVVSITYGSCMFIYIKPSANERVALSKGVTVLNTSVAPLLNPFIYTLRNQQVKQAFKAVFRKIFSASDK
Sequence of OR6C75 (Homo sapiens) (A6NL08 whole entry): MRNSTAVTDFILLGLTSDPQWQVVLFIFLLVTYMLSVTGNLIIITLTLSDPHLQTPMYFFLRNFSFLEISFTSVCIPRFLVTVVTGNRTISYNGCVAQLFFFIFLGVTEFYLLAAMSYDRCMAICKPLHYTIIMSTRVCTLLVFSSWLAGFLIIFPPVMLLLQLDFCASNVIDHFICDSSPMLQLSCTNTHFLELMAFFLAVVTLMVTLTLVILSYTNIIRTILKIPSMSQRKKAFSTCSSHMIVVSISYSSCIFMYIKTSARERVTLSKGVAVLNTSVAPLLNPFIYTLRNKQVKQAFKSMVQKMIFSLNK
Sequence of OR6C6 (Homo sapiens) (A6NF89 whole entry): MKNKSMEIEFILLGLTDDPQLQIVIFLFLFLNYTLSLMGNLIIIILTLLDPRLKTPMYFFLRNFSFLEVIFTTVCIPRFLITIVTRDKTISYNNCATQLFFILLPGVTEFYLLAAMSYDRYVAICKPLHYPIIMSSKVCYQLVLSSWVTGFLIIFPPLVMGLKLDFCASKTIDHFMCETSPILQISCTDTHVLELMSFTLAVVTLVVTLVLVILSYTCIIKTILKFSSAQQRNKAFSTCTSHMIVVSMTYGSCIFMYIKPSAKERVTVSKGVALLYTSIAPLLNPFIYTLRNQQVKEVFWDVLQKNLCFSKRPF
Sequence of OR6C74 (Homo sapiens) (A6NCV1 whole entry): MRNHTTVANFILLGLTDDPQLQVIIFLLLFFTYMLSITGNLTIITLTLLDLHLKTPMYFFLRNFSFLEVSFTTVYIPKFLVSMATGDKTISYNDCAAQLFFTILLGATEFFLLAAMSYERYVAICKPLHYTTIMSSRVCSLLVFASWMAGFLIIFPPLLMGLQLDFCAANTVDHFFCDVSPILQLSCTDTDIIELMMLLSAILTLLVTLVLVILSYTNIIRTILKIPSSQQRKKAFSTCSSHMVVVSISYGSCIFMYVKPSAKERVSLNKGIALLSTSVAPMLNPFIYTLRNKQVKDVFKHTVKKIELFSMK
Sequence of OR6C65 (Homo sapiens) (A6NJZ3 whole entry): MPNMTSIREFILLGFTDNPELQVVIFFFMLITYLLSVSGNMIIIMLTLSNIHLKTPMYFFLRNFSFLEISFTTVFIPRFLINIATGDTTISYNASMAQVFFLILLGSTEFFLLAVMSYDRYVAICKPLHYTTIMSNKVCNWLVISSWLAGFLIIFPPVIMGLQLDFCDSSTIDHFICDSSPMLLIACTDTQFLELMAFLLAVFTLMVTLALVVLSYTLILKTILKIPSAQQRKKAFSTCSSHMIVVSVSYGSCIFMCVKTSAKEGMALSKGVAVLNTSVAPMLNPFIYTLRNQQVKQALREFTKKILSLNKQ
Sequence of OR6C68 (Homo sapiens) (A6NDL8 whole entry): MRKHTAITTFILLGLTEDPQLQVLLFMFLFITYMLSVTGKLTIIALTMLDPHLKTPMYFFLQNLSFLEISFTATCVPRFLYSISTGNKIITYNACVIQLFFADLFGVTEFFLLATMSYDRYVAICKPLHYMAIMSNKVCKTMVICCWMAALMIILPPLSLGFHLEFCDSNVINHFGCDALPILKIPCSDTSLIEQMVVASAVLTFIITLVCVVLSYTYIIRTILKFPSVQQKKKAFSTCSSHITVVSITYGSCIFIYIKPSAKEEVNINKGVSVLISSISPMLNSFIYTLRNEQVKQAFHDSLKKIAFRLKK
Sequence of OR6C3 (Homo sapiens) (Q9NZP0 whole entry): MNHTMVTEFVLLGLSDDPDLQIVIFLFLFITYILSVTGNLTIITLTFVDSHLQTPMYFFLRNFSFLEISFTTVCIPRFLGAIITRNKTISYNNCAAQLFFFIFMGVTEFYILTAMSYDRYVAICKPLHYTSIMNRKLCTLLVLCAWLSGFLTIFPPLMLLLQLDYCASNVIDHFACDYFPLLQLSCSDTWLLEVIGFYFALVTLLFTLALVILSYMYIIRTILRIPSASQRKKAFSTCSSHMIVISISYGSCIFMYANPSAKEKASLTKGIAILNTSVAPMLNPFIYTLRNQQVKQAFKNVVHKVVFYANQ
Sequence of OR6C4 (Homo sapiens) (Q8NGE1 whole entry): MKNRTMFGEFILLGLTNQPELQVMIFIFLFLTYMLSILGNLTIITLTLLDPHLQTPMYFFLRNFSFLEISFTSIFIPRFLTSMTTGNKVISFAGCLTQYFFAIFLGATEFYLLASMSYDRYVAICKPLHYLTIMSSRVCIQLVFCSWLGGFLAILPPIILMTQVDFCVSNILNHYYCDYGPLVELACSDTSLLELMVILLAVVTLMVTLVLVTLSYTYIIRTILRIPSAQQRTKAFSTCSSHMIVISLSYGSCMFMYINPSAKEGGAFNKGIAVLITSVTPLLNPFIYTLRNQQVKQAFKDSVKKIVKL
Sequence of OR6C6 M6I (as listed by the source): as the sequence (A6NF89 whole entry) above, with M6I counted along it
Sequence of OR6C4 (as listed by the source): as the sequence (Q8NGE1 whole entry) above, with I37V counted along it

Cc1c([N+](=O)[O-])c(C)c([N+](=O)[O-])c(C(C)(C)C)c1[N+](=O)[O-]
inactive: [1] | [2] | [3] | [4] | [5] | [6] | [7] | [8]

C=CCOC(=O)Cc1ccccc1
inactive: [1] | [2] | [9] | [3] | [10] | [4] | [5] | [6] | [7] | [8]
